In ChEMBL document CHEMBL1125672, “2-acetylpyridine thiosemicarbazones. 13. Derivatives with antifilarial activity” (1991):

How the values were obtained:
Type in all cases: functional
Onchocerca gutturosa [1] = assay: Mean motility score for treated Onchocerca gutturosa involving LLCMK2 feeder cells at a concentration of 3.1*10e-6 M at 4 h
Method in brief: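 Single male O. gutturosa worms (obtained following abattoir slaughter) per well in Eagle's MEM with 10% heat-inactivated fetal calf serum, penicillin, streptomycin, amphotericin B and bicarbonate, over LLCMK2 feeder cells, 5% CO2 in air. Drug dissolved in DMSO; controls received matched DMSO ≤0.016%. Motility scored 0 (immotile) to 10 (maximum control activity) every 30 min to 4.5 h, then days 1, 2, 3, 4, 7.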

Onchocerca gutturosa [2] = assay: Mean motility score for treated Onchocerca gutturosa involving LLCMK2 feeder cells at a concentration of 1.95*10e-8 M at 2 h
Method in brief: (§1)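 One male O. gutturosa per well over LLCMK2 feeder cells in MEM with 10% heat-inactivated FCS, antibiotics and bicarbonate, 5% CO2; compound introduced in DMSO (≤0.016%, equal DMSO in controls). Motility scored 0 (immotile) to 10 (maximal control activity) every 30 min to 4.5 h, then at 1, 2, 3, 4 and 7 days.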

Onchocerca gutturosa [3] = assay: Mean motility score for treated Onchocerca gutturosa involving LLCMK2 feeder cells at a concentration of 3.05*10e-9 M at 0.5 h; method in brief: as §1

Structure (SMILES)	Motility (Onchocerca gutturosa [1])	Motility (Onchocerca gutturosa [2])	Motility (Onchocerca gutturosa [3])
C/C(=N\NC(=S)N1CCCCCC1)c1ccccn1	9	9.3	–
C/C(=N\NC(S)=Nc1ccccc1N)c1ccccn1	–	–	8.8
